In ChEMBL document CHEMBL4359896, “Chromenone derivatives as a versatile scaffold with dual mode of inhibition of HIV-1 reverse transcriptase-associated Ribonuclease H function and integrase activity” (Eur J Med Chem, 2019):

Biological target: Human immunodeficiency virus type 1 reverse transcriptase (Human immunodeficiency virus 1, UniProt Q72547)
Experiment: Inhibition of His6-tagged HIV-1 reverse transcriptase RNase H using 5'-GTTTTCTTTTCCCCCCTGAC-3'-Fluorescein-labeled RNA/5'-CAAAAGAAAAGGGGGGACUG-3'-Dabcyl-labeled DNA as susbtrate incubated for 1 hr by fluorescence based assay
`Cc1cc(-c2c(O)c3c(=O)oc4ccccc4c3oc2=O)nn1-c1ccccc1` showed an IC50 of 51.8 µM.
Molecule `CC(=O)CC(=O)c1c(O)c2c(=O)oc3c4ccccc4ccc3c2oc1=O` has an IC50 of 51.2 µM.
Work on `CC(=O)CC(=O)c1c(O)c2c(=O)oc3ccccc3c2oc1=O` yielded an IC50 of 85.8 µM.
`Cc1ccc2c(c1)oc(=O)c1c(O)cc(=O)oc12` gave an IC50 greater than 100 µM.
In the case of `Cc1cc(=O)c2c(=O)oc3c4ccccc4oc(=O)c3c2o1`, the IC50 is reported as 16.8 µM.
Molecule `Cc1ccc2oc(=O)c3c(O)cc(=O)oc3c2c1` has an IC50 of 16.5 µM.
For `CC(=O)c1c(O)c2c(=O)oc3cc(C)ccc3c2oc1=O`, the IC50 was greater than 100 µM.
In the case of `Cc1ccc2oc(=O)c3cc(C4=Nc5ccc(C(=O)c6ccccc6)cc5N=CC4)c(=O)oc3c2c1`, the IC50 is reported as 42.9 µM.
In the case of `O=C(c1ccccc1)c1ccc2c(c1)N=CCC(c1c(O)c3c(=O)oc4ccccc4c3oc1=O)=N2`, the IC50 is reported as 38.4 µM.
With `O=c1cc(O)c2c(=O)oc3c4ccccc4ccc3c2o1` the IC50 was 24.7 µM.
With `CC(=O)c1c(O)c2c(=O)oc3c(C)cccc3c2oc1=O` the IC50 was 25.5 µM.
`CC(=O)CC(=O)c1c(O)c2c(=O)oc3ccc4ccccc4c3c2oc1=O` showed an IC50 of 13.8 µM.
`CC(=O)c1c(O)c2c(=O)oc3ccccc3c2oc1=O` showed an IC50 of 26.3 µM.
For `CC(=O)c1c(O)c2c(=O)oc3ccc(C)cc3c2oc1=O`, the IC50 was 6.75 µM.
In the case of `O=c1cc(O)c2c(=O)oc3ccc4ccccc4c3c2o1`, the IC50 is reported as 61.3 µM.
`Cc1cccc2c1oc(=O)c1c(O)cc(=O)oc12` gave an IC50 of 29.8 µM.

Biological target: T1, Human immunodeficiency virus type 1 integrase (Human immunodeficiency virus 1, UniProt Q7ZJM1)
T1 sequence (Q7ZJM1 whole entry): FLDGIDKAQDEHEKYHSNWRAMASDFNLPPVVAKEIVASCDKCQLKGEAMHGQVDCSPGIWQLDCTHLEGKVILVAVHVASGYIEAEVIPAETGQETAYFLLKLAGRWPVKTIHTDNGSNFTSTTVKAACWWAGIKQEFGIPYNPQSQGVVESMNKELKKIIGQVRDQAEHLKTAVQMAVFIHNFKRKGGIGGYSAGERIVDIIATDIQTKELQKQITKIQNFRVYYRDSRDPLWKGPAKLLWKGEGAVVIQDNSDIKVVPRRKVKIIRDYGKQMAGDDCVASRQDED
Experiment: Inhibition of LEDGF/p75-dependent full length HIV-1 integrase expressed in Escherichia coli BL21(DE3) cells preincubated for 1 hr further incubated for 90 mins with biotin-labeled donor DNA and target DNA by HTRF assay
In the case of `Cc1cc(-c2c(O)c3c(=O)oc4ccccc4c3oc2=O)nn1-c1ccccc1`, the IC50 is reported as greater than 100 µM.
Molecule `CC(=O)CC(=O)c1c(O)c2c(=O)oc3c4ccccc4ccc3c2oc1=O` has an IC50 of 11 µM.
`CC(=O)CC(=O)c1c(O)c2c(=O)oc3ccccc3c2oc1=O` gave an IC50 of 42 µM.
Work on `Cc1ccc2c(c1)oc(=O)c1c(O)cc(=O)oc12` yielded an IC50 of 41.5 µM.
For `Cc1cc(=O)c2c(=O)oc3c4ccccc4oc(=O)c3c2o1`, the IC50 was 14 µM.
Work on `Cc1ccc2oc(=O)c3c(O)cc(=O)oc3c2c1` yielded an IC50 of 9.5 µM.
Molecule `CC(=O)c1c(O)c2c(=O)oc3cc(C)ccc3c2oc1=O` has an IC50 of 22.4 µM.
With `Cc1ccc2oc(=O)c3cc(C4=Nc5ccc(C(=O)c6ccccc6)cc5N=CC4)c(=O)oc3c2c1` the IC50 was greater than 100 µM.
Work on `O=C(c1ccccc1)c1ccc2c(c1)N=CCC(c1c(O)c3c(=O)oc4ccccc4c3oc1=O)=N2` yielded an IC50 of 20 µM.
For `O=c1cc(O)c2c(=O)oc3c4ccccc4ccc3c2o1`, the IC50 was 7.5 µM.
For `CC(=O)c1c(O)c2c(=O)oc3c(C)cccc3c2oc1=O`, the IC50 was 18.5 µM.
Molecule `CC(=O)CC(=O)c1c(O)c2c(=O)oc3ccc4ccccc4c3c2oc1=O` has an IC50 of 47.5 µM.
`CC(=O)c1c(O)c2c(=O)oc3ccccc3c2oc1=O` gave an IC50 of 8.5 µM.
For `CC(=O)c1c(O)c2c(=O)oc3ccc(C)cc3c2oc1=O`, the IC50 was 6.45 µM.
For `O=c1cc(O)c2c(=O)oc3ccc4ccccc4c3c2o1`, the IC50 was 21.5 µM.
Work on `Cc1cccc2c1oc(=O)c1c(O)cc(=O)oc12` yielded an IC50 of 24 µM.

Biological target: Human immunodeficiency virus type 1 integrase (Human immunodeficiency virus 1) (UniProt Q7ZJM1)
Sequence (Q7ZJM1 as listed by the source): as the sequence (Q7ZJM1 whole entry) above
Experiment: Inhibition of LEDGF/p75-dependent full length HIV-1 integrase expressed in Escherichia coli BL21(DE3) cells at 100 uM preincubated for 1 hr further incubated for 90 mins with biotin-labeled donor DNA and target DNA by HTRF assay relative to control
Method in brief: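 Added 9 nM biotinylated donor DNA, 50 nM Cy5 acceptor DNA and 50 nM LEDGF/p75. Incubation 90 min at 37 °C, then 4 nM europium-streptavidin added. HTRF read (excitation 314 nm, emission 668/620 nm).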
With `Cc1cc(-c2c(O)c3c(=O)oc4ccccc4c3oc2=O)nn1-c1ccccc1` the inhibition was 61%.
With `Cc1ccc2oc(=O)c3cc(C4=Nc5ccc(C(=O)c6ccccc6)cc5N=CC4)c(=O)oc3c2c1` the inhibition was 78%.

Biological target: T1, Human immunodeficiency virus type 1 integrase
Experiment: Inhibition of subunit exchanging activity of His and Flag-tagged HIV-1 integrase expressed in Escherichia coli BL21(DE3) cells after 2.5 hrs by HTRF assay
`CC(=O)CC(=O)c1c(O)c2c(=O)oc3c4ccccc4ccc3c2oc1=O` gave an IC50 of 85 µM.
In the case of `Cc1cc(=O)c2c(=O)oc3c4ccccc4oc(=O)c3c2o1`, the IC50 is reported as greater than 100 µM.
With `Cc1ccc2oc(=O)c3c(O)cc(=O)oc3c2c1` the IC50 was 69 µM.
With `O=C(c1ccccc1)c1ccc2c(c1)N=CCC(c1c(O)c3c(=O)oc4ccccc4c3oc1=O)=N2` the IC50 was greater than 100 µM.
In the case of `O=c1cc(O)c2c(=O)oc3c4ccccc4ccc3c2o1`, the IC50 is reported as 57 µM.
For `CC(=O)c1c(O)c2c(=O)oc3ccc(C)cc3c2oc1=O`, the IC50 was 56.5 µM.

Tested on: not listed separately
Experiment: Inhibition of His-tagged HIV-1 integrase interaction with HIV-1 FLAG-tagged LEDGF/p75 expressed in Escherichia coli BL21(DE3) cells incubated for 30 mins followed by LEDGF addition measured after 4 hrs by HTRF assay
Set-up: species or system Human immunodeficiency virus 1
`CC(=O)CC(=O)c1c(O)c2c(=O)oc3c4ccccc4ccc3c2oc1=O` showed an IC50 greater than 100 µM.
Work on `Cc1cc(=O)c2c(=O)oc3c4ccccc4oc(=O)c3c2o1` yielded an IC50 greater than 100 µM.
With `Cc1nnc(C(=O)NC(C)(C)c2nc(C(=O)NCc3ccc(F)cc3)c(O)c(=O)n2C)o1` the IC50 was greater than 100 µM.
With `Cc1ccc2oc(=O)c3c(O)cc(=O)oc3c2c1` the IC50 was greater than 100 µM.
For `O=C(c1ccccc1)c1ccc2c(c1)N=CCC(c1c(O)c3c(=O)oc4ccccc4c3oc1=O)=N2`, the IC50 was greater than 100 µM.
For `O=c1cc(O)c2c(=O)oc3c4ccccc4ccc3c2o1`, the IC50 was greater than 100 µM.
Work on `CCCC(C(=O)O)c1c(C)nc2ccc(Cl)cc2c1-c1ccccc1` (centres undefined) yielded an IC50 of 13 µM.
Molecule `CC(=O)c1c(O)c2c(=O)oc3ccc(C)cc3c2oc1=O` has an IC50 greater than 100 µM.

Tested on: Human immunodeficiency virus 1
Experiment: Inhibition of His-tagged HIV-1 integrase interaction with HIV-1 FLAG-tagged LEDGF/p75 expressed in Escherichia coli BL21(DE3) cells at 100 uM incubated for 30 mins followed by LEDGF addition measured after 4 hrs by HTRF assay relative to control
Molecule `CC(=O)CC(=O)c1c(O)c2c(=O)oc3c4ccccc4ccc3c2oc1=O` has an inhibition of 73%.
`Cc1cc(=O)c2c(=O)oc3c4ccccc4oc(=O)c3c2o1` gave an inhibition of 56%.
`Cc1nnc(C(=O)NC(C)(C)c2nc(C(=O)NCc3ccc(F)cc3)c(O)c(=O)n2C)o1` showed an inhibition of 100%.
For `Cc1ccc2oc(=O)c3c(O)cc(=O)oc3c2c1`, the inhibition was 55%.
For `O=C(c1ccccc1)c1ccc2c(c1)N=CCC(c1c(O)c3c(=O)oc4ccccc4c3oc1=O)=N2`, the inhibition was 81%.
Work on `O=c1cc(O)c2c(=O)oc3c4ccccc4ccc3c2o1` yielded an inhibition of 53%.
`CC(=O)c1c(O)c2c(=O)oc3ccc(C)cc3c2oc1=O` gave an inhibition of 52%.

Biological target: Human immunodeficiency virus type 1 integrase (Human immunodeficiency virus 1) (UniProt Q7ZJM1)
Experiment: not given
Molecule `CC(=O)CC(=O)c1c(O)c2c(=O)oc3c4ccccc4ccc3c2oc1=O` has an MI50 greater than 100 µM.
Molecule `Cc1cc(=O)c2c(=O)oc3c4ccccc4oc(=O)c3c2o1` has an MI50 greater than 100 µM.
Work on `Cc1ccc2oc(=O)c3c(O)cc(=O)oc3c2c1` yielded an MI50 greater than 100 µM.
`O=C(c1ccccc1)c1ccc2c(c1)N=CCC(c1c(O)c3c(=O)oc4ccccc4c3oc1=O)=N2` gave an MI50 greater than 100 µM.
Work on `O=c1cc(O)c2c(=O)oc3c4ccccc4ccc3c2o1` yielded an MI50 greater than 100 µM.
In the case of `CCCC(C(=O)O)c1c(C)nc2ccc(Cl)cc2c1-c1ccccc1` (centres undefined), the MI50 is reported as 10 µM.
Molecule `CC(=O)c1c(O)c2c(=O)oc3ccc(C)cc3c2oc1=O` has an MI50 greater than 100 µM.

Biological target: Human immunodeficiency virus type 1 reverse transcriptase (Human immunodeficiency virus 1) (UniProt Q72547)
Experiment: Residual activity of His-tagged HIV-1 reverse transcriptase RNase H at 100 uM using 5'-GTTTTCTTTTCCCCCCTGAC-3'-Fluorescein-labeled RNA/5'-CAAAAGAAAAGGGGGGACUG-3'-Dabcyl-labeled DNA as susbtrate incubated for 1 hr by fluorescence based assay relative to control
In the case of `Cc1ccc2c(c1)oc(=O)c1c(O)cc(=O)oc12`, the residual activity is reported as 89%.
With `CC(=O)c1c(O)c2c(=O)oc3cc(C)ccc3c2oc1=O` the residual activity was 63%.
